Test [1] addresses T1, Low molecular weight protein-tyrosine phosphatase A (Mycobacterium tuberculosis) (UniProt P9WIA1).
T1 sequence (whole entry): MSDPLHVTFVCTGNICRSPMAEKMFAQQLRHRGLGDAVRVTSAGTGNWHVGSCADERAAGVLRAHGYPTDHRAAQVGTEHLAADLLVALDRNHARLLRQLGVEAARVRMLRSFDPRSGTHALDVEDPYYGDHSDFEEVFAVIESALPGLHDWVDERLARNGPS
Kind of test: Inhibition of recombinant Mycobacterium tuberculosis PtpA at 25 uM using p-nitrophenyl phosphate as substrate preincubated for 10 mins followed by substrate addition and measured every minute for 10 mins by UV-VIS spectrophotometric analysis. The method in brief: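 Single-point screen at 25 µM final (from 1 mM DMSO stock, 2.5% DMSO final). 50 nM recombinant Mtb PtpA in 20 mM imidazole pH 7.0, premixed with compound 10 min at 37 °C. Reaction started with 10 mM pNPP. A410 read each min for 10 min at 37 °C. Residual activity from absorbance difference 7 min minus 2 min versus no-inhibitor wells. Triplicate.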

In test [2] the target is T2, Low molecular weight protein-tyrosine phosphatase A (Mycobacterium tuberculosis, UniProt P9WIA1).
T2 sequence (P9WIA1 whole entry): T1 sequence (whole entry)
The test can be described thus: Inhibition of recombinant Mycobacterium tuberculosis PtpA using p-nitrophenyl phosphate as substrate preincubated for 10 mins followed by substrate addition and measured every minute for 10 mins by UV-VIS spectrophotometric analysis. An outline of the steps:
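Recombinant Mtb PtpA at 50 nM in 20 mM imidazole pH 7.0, premixed with inhibitor (0.5–50 µM, DMSO ≤4% v/v) 10 min at 37 °C. Started with 10 mM pNPP. A410 read each min for 10 min at 37 °C. Residual activity from 7 min minus 2 min absorbance versus no-inhibitor wells. IC50 by linear regression of % inhibition versus concentration. Triplicate, mean ± SD of three experiments.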

A word on the inhibition: it is the relative decrease from the control value, in per cent. Take `COc1ccc(NC(=S)N/N=C/c2ccccc2)cc1`: in test [1], the inhibition was 0%.
Same read-out and setting: the value for `Cc1ccc(NC(=S)N/N=C/c2ccccc2[N+](=O)[O-])cc1` was 21.6%.
By IC50 is commonly meant the concentration needed to halve the response being measured. `S=C(N/N=C/c1ccc2ccccc2c1)Nc1cccc2ccccc12`: the inhibition in test [1] amounted to 67.7%. Moreover, in test [2], the IC50 amounted to 23.7 µM.
On to `Cc1ccc(NC(=S)N/N=C/c2ccc3ccccc3c2)cc1`, for which the inhibition in test [1] came out at 29.3%.
On the same count and under the same terms, the value for `Cc1ccc(/C=N/NC(=S)Nc2ccc(C)cc2)cc1` was 0.7%; that for `Cc1ccc(NC(=S)N/N=C/c2ccc(Cl)cc2)cc1` was 4.9%.
The same measure, in the same setting: as for `COc1ccc(NC(=S)N/N=C/c2ccc(O)c(OC)c2)cc1`, the figure is 6.6%.
The same measure, in the same setting: the value for `COc1ccc(NC(=S)N/N=C/c2ccccc2[N+](=O)[O-])cc1` was 0%; that for `COc1ccc(OC)c(/C=N/NC(=S)Nc2ccc(C)cc2)c1` was 2.8%; that for `COc1ccc(/C=N/NC(=S)Nc2ccc(C)cc2)cc1OC` was 6.6%.
For `COc1cc(/C=N/NC(=S)Nc2cccc3ccccc23)cc(OC)c1OC`, in test [1], the inhibition came out at 0%.
Regarding `COc1ccc(/C=N/NC(=S)Nc2cccc3ccccc23)cc1OC`, the inhibition in test [1] came out at 64.5%. Further, in test [2], the half-maximal inhibitory concentration (IC50) came out at 18.2 µM.
`CN(C)c1ccc(/C=N/NC(=S)Nc2cccc3ccccc23)cc1`: the inhibition in test [1] amounted to 51.6%.
Consider `Cc1ccc(NC(=S)N/N=C/c2ccccc2)cc1`, for which the inhibition in test [1] amounted to 16.6%.
Same read-out and setting: the value for `COc1cc(/C=N/NC(=S)Nc2ccc(C)cc2)ccc1O` was 8.8%.
The same measure, in the same setting: the value for `COc1ccc(OC)c(/C=N/NC(=S)Nc2cccc3ccccc23)c1` was 44.2%.
On to `COc1ccc(NC(=S)N/N=C/c2ccc([N+](=O)[O-])cc2)cc1`, for which, in test [1], the inhibition is 64.4%. Moreover, the 50% inhibitory concentration (IC50) in test [2] turned out to be 15.1 µM.
As for `Cc1ccc(NC(=S)N/N=C/c2cccc3ccccc23)cc1`, the inhibition in test [1] was found to be 33.7%.
Same read-out and setting: as for `Cc1ccc(NC(=S)N/N=C/c2ccc3c(c2)OCO3)cc1`, the figure is 25.9%.
In the case of `Cc1ccc(NC(=S)N/N=C/c2ccc(N(C)C)cc2)cc1`, the inhibition in test [1] was determined as 35.4%.
Same read-out and setting: as for `COc1ccc(/C=N/NC(=S)Nc2ccc(C)cc2)cc1`, the figure is 8.9%; as for `COc1ccc(NC(=S)N/N=C/c2cccc3ccccc23)cc1`, 22.7%; as for `S=C(N/N=C/c1ccccc1)Nc1cccc2ccccc12`, 58.1%.
Same read-out and setting: the value for `COc1ccc(NC(=S)N/N=C/c2cc(OC)ccc2OC)cc1` was 0%; that for `COc1ccc(NC(=S)N/N=C/c2ccc(Cl)c(Cl)c2)cc1` was 21.4%; that for `Cc1ccc(NC(=S)N/N=C/c2ccc(-c3ccccc3)cc2)cc1` was 26.3%.
On the same count and under the same terms, as for `COc1cc(/C=N/NC(=S)Nc2ccc(C)cc2)cc(OC)c1OC`, the figure is 0%; as for `COc1ccc(NC(=S)N/N=C/c2ccc3ccccc3c2)cc1`, 23.7%; as for `COc1ccc(/C=N/NC(=S)Nc2cccc3ccccc23)cc1`, 22.6%.
Take `S=C(N/N=C/c1ccc(Cl)c(Cl)c1)Nc1cccc2ccccc12`: the inhibition in test [1] turned out to be 83.7%. Also, in test [2], the IC50 turned out to be 13.4 µM.
Consider `COc1ccc(NC(=S)N/N=C/c2ccc(Cl)cc2)cc1`, for which, in test [1], the inhibition was determined as 1%.
With `COc1ccc(NC(=S)N/N=C/c2ccc(C)cc2)cc1`, the inhibition in test [1] is 0%.
Same read-out and setting: the value for `COc1ccc(NC(=S)N/N=C/c2ccc(-c3ccccc3)cc2)cc1` was 41.2%; that for `Cc1ccc(NC(=S)N/N=C/c2ccc([N+](=O)[O-])cc2)cc1` was 37.2%; that for `S=C(N/N=C/c1ccc(Cl)cc1)Nc1cccc2ccccc12` was 0%.
In the case of `Cc1ccc(NC(=S)N/N=C/c2ccc(Cl)c(Cl)c2)cc1`, the inhibition in test [1] amounted to 23.4%.
Consider `COc1ccc(NC(=S)N/N=C/c2ccc(OC)c(OC)c2)cc1`, for which, in test [1], the inhibition worked out at 0%.
Same read-out and setting: as for `COc1cc(/C=N/NC(=S)Nc2cccc3ccccc23)ccc1O`, the figure is 0%.
On the same count and under the same terms, the value for `COc1ccc(/C=N/NC(=S)Nc2ccc(OC)cc2)cc1` was 0%.
Still for that read-out and setting: as for `O=[N+]([O-])c1ccccc1/C=N/NC(=S)Nc1cccc2ccccc12`, the figure is 52.4%.
In the case of `COc1ccc(NC(=S)N/N=C/c2cc(OC)c(OC)c(OC)c2)cc1`, the inhibition in test [1] is 0%.
For the compound `S=C(N/N=C/c1ccc2c(c1)OCO2)Nc1cccc2ccccc12`, the inhibition in test [1] stood at 62.6%. The concentration for half-maximal inhibition (IC50) in test [2] was determined as 17.8 µM.
Regarding `COc1ccc(NC(=S)N/N=C/c2ccc(N(C)C)cc2)cc1`, the inhibition in test [1] worked out at 3.9%.
Take `COc1ccc(NC(=S)N/N=C/c2ccc3c(c2)OCO3)cc1`: the inhibition in test [1] was determined as 0%.
The same measure, in the same setting: as for `S=C(N/N=C/c1cccc2ccccc12)Nc1cccc2ccccc12`, the figure is 10.3%.

The values above are taken from ChEMBL document CHEMBL4261631, “Synthetic thiosemicarbazones as a new class of Mycobacterium tuberculosis protein tyrosine phosphatase A inhibitors” (Bioorg Med Chem, 2018).
